Drawing on ChEMBL document CHEMBL1128204, “Novel non-nucleoside inhibitors of human immunodeficiency virus type 1 (HIV-1) reverse transcriptase. 4. 2-Substituted dipyridodiazepinones as potent inhibitors of both wild-type and cysteine-181 HIV-1 reverse transcriptase enzymes” (J Med Chem, 1995), this text covers IC50 for twelve compounds.

Each structure is given as a SMILES string.

One test has as its system C8166. Kind of test: Inhibitory concentration against cell culture of Human T-cell line c8166 infected with HIV-1 IIIB strain was determined. In kind it is functional, cell-based.
In test [1] the target is Human immunodeficiency virus type 1 reverse transcriptase (Human immunodeficiency virus 1, UniProt Q72547, E138K). Kind of test: Inhibitory concentration against mutant reverse transcriptase of E138K was determined which is in turn resistant to TSAO. The procedure, abridged:
(§1)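 The enzyme was either p66/p51 heterodimer purified to near homogeneity or crude E. coli lysate containing the mutant RT. Inhibitory concentration was measured in an RT enzyme assay.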

Test [2] concerns the target Human immunodeficiency virus type 1 reverse transcriptase (Human immunodeficiency virus 1, UniProt Q72547). Kind of test: Inhibitory concentration against HIV-1 wild type Reverse transcriptase (RT).
Test [3] deals with Human immunodeficiency virus type 1 reverse transcriptase (Human immunodeficiency virus 1, UniProt Q72547, K103N). Kind of test: Inhibitory concentration against mutant reverse transcriptase of K103N was determined which is in turn resistant to pyridinones. The essentials: as §1
Test [4] deals with Human immunodeficiency virus type 1 reverse transcriptase (Human immunodeficiency virus 1, UniProt Q72547, L100I). Kind of test: Inhibitory concentration against mutant reverse transcriptase of L100I was determined which is in turn resistant TIBO. The procedure, abridged:
as §1

Test [5] has as its target Human immunodeficiency virus type 1 reverse transcriptase (Human immunodeficiency virus 1, UniProt Q72547, P236L). Kind of test: Inhibitory concentration against mutant reverse transcriptase of P236L was determined which is in turn resistant to BHAP. The essentials: as §1
The target in test [6] is Human immunodeficiency virus type 1 reverse transcriptase (Human immunodeficiency virus 1, UniProt Q72547, Y181C). Kind of test: Inhibitory activity against HIV-1 Y181C Reverse transcriptase (RT). The essentials:
as §1

By IC50 is commonly meant the point on the concentration scale where inhibition reaches its midpoint. High values mean weaker potency, low ones greater potency.

As to `CCN1c2ncccc2C(=O)N(C)c2ccc(-c3ccc(N)nc3)nc21`, the IC50 in the test with C8166 is 240 nM; in test [1], 20 nM; in test [2] it was 50 nM; in test [3] it was 410 nM; in test [4], 240 nM; in test [5] it was 40 nM. The compound further showed an IC50 in test [6] of 260 nM.
In the case of `Cc1ccnc2c1NC(=O)c1cccnc1N2C1CC1` [NEVIRAPINE], in the test with C8166, 40 nM corresponded to half-maximal inhibition (IC50).
`CCN1c2ncccc2C(=O)N(C)c2ccc(-c3cn[nH]c3)nc21`: the IC50 with C8166 amounted to 40 nM; in test [1], 50 nM; in test [2], 20 nM; in test [3], 80 nM; in test [4] it was 2500 nM; in test [5] it was 130 nM. Also, half-maximal inhibition in test [6] (IC50) was put at 60 nM.
Consider `CN1C(=O)c2cccnc2N(C2CC2)c2nc(-c3cn[nH]c3)ccc21`, for which the IC50 worked out at 120 nM in the test with C8166; 460 nM in test [1]; 60 nM in test [2]; 420 nM in test [3]; 1500 nM in test [4]; 340 nM in test [5]. Also, the IC50 in test [6] was 50 nM.
Regarding `CCN1c2ncccc2C(=O)N(C)c2ccc(Cl)nc21`, the IC50 in the test on C8166 worked out at 160 nM; in test [1], 120 nM; in test [2], 80 nM; in test [3], 1100 nM; in test [5], 20 nM; in test [6] it was 210 nM.
With `CCN1c2ncccc2C(=O)N(C)c2ccc(-c3cc[nH]c3)nc21`, the IC50 was found to be 40 nM in the test on C8166; 70 nM in test [1]; 30 nM in test [2]; 50 nM in test [3]; 410 nM in test [4]; 130 nM in test [5]. This compound also yielded an IC50 in test [6] of 40 nM.
For the compound `CCN1c2ncccc2C(=O)N(C)c2ccc(-c3ccc(O)cc3)nc21`, the IC50 turned out to be 300 nM in the test with C8166; 60 nM in test [1]; 70 nM in test [2]; 10 nM in test [3]; 500 nM in test [4]; 1 nM in test [5]. For the same compound, 270 nM corresponded to half-maximal inhibition in test [6] (IC50).
On to `CCN1c2ncccc2C(=O)N(C)c2ccc(-c3ccc(N)cc3)nc21`, for which the IC50 in the test on C8166 was 550 nM; in test [1] it was 60 nM; in test [2], 40 nM; in test [3] it was 260 nM; in test [4], 570 nM; in test [5] it was 260 nM. Also, in test [6], inhibition was half-maximal at 120 nM (IC50).
Take `CCN1c2ncccc2C(=O)N(C)c2ccc(NC)nc21`: the IC50 is 190 nM in test [2] and 710 nM in test [6].
The corresponding values for `CCN1c2ncccc2C(=O)Nc2c(C)cc(N3CCSCC3)nc21` are 150 nM and over 1000 nM.
The corresponding values for `CCN1c2ncccc2C(=O)N(C)c2ccc(-c3cccc(OC)c3)nc21` are 150 nM and 210 nM.
On to `CCN1c2ncccc2C(=O)N(C)c2ccc(-c3cncs3)nc21`, for which the figures for the IC50 in test [2] and in test [6] were 380 nM and 1100 nM, respectively.
